Reference: article PMC4233149 (Clinical cancer research : an official journal of the …, 2014)
Marks after values point to notes of the source that are not given here.

Test: Phase I safety and tolerability, weekly
Format: in vivo, human
Summary of the method: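 Oral weekly dose escalation followed a 3+3 design (planned 90, 135, 200, 300mg, intermediate doses allowed), then a modified toxicity-probability-interval confirmation stage. A DLT was any drug-related CTCAE v3.0 ≥G4 hematological, ≥G3 febrile neutropenia or ≥G3 non-hematological toxicity. Safety visits, glucose, C-peptide and HbA1c monitoring followed a fixed schedule; AEs were graded by CTCAE v3.0.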

NC1(c2ccc(-c3nc4ccn5c(=O)[nH]nc5c4cc3-c3ccccc3)cc2)CCC1 [MK-2206]
Anorexia, number of AEs (90mg QW, G1, all cycles): 0 (0)
Dermatitis acneiform, number of AEs (90mg QW, G1, all cycles): 0 (0)
Diarrhea, number of AEs (90mg QW, G1, all cycles): 1 (1)
Dry skin, number of AEs (90mg QW, G1, all cycles): 0 (0)
Fatigue, number of AEs (90mg QW, G1, all cycles): 1 (1)
Nausea, number of AEs (90mg QW, G1, all cycles): 0 (0)
Pruritus, number of AEs (90mg QW, G1, all cycles): 0 (0)
Rash (all rash terms collated), number of AEs (90mg QW, G1, all cycles): 0 (0)
Stomatitis, number of AEs (90mg QW, G1, all cycles): 0 (0)
Vomiting, number of AEs (90mg QW, G1, all cycles): 1 (1)
Anorexia, number of AEs (90mg QW, G1, cycle 1): 0 (0)
Dermatitis acneiform, number of AEs (90mg QW, G1, cycle 1): 0 (0)
Diarrhea, number of AEs (90mg QW, G1, cycle 1): 1 (1)
Dry skin, number of AEs (90mg QW, G1, cycle 1): 0 (0)
Fatigue, number of AEs (90mg QW, G1, cycle 1): 1 (1)
Nausea, number of AEs (90mg QW, G1, cycle 1): 0 (0)
Pruritus, number of AEs (90mg QW, G1, cycle 1): 0 (0)
Rash (all rash terms collated), number of AEs (90mg QW, G1, cycle 1): 0 (0)
Stomatitis, number of AEs (90mg QW, G1, cycle 1): 0 (0)
Vomiting, number of AEs (90mg QW, G1, cycle 1): 1 (1)
Anorexia, number of AEs (135mg QW, G1, all cycles): 0 (0)
Dermatitis acneiform, number of AEs (135mg QW, G1, all cycles): 1 (1)
Diarrhea, number of AEs (135mg QW, G1, all cycles): 0 (0)
Dry skin, number of AEs (135mg QW, G1, all cycles): 0 (0)
Dysgeusia, number of AEs (135mg QW, G1, all cycles): 0 (0)
Fatigue, number of AEs (135mg QW, G1, all cycles): 0 (0)
Nausea, number of AEs (135mg QW, G1, all cycles): 0 (0)
Pruritus, number of AEs (135mg QW, G1, all cycles): 1 (1)
Rash (all rash terms collated), number of AEs (135mg QW, G1, all cycles): 1 (1)
Stomatitis, number of AEs (135mg QW, G1, all cycles): 0 (0)
Vomiting, number of AEs (135mg QW, G1, all cycles): 0 (0)
Anorexia, number of AEs (135mg QW, G1, cycle 1): 0 (0)
Dermatitis acneiform, number of AEs (135mg QW, G1, cycle 1): 1 (1)
Diarrhea, number of AEs (135mg QW, G1, cycle 1): 0 (0)
Dry skin, number of AEs (135mg QW, G1, cycle 1): 0 (0)
Dysgeusia, number of AEs (135mg QW, G1, cycle 1): 0 (0)
Fatigue, number of AEs (135mg QW, G1, cycle 1): 0 (0)
Nausea, number of AEs (135mg QW, G1, cycle 1): 0 (0)
Pruritus, number of AEs (135mg QW, G1, cycle 1): 1 (1)
Rash (all rash terms collated), number of AEs (135mg QW, G1, cycle 1): 1 (1)
Stomatitis, number of AEs (135mg QW, G1, cycle 1): 0 (0)
Vomiting, number of AEs (135mg QW, G1, cycle 1): 0 (0)
Dermatitis acneiform, number of AEs (150mg QW, G1, all cycles): 0 (0)
Diarrhea, number of AEs (150mg QW, G1, all cycles): 0 (0)
Dry skin, number of AEs (150mg QW, G1, all cycles): 0 (0)
Dysgeusia, number of AEs (150mg QW, G1, all cycles): 0 (0)
Fatigue, number of AEs (150mg QW, G1, all cycles): 0 (0)
Nausea, number of AEs (150mg QW, G1, all cycles): 0 (0)
Pruritus, number of AEs (150mg QW, G1, all cycles): 0 (0)
Rash (all rash terms collated), number of AEs (150mg QW, G1, all cycles): 0 (0)
Stomatitis, number of AEs (150mg QW, G1, all cycles): 0 (0)
Vomiting, number of AEs (150mg QW, G1, all cycles): 2 (2)
Dermatitis acneiform, number of AEs (150mg QW, G1, cycle 1): 0 (0)
Diarrhea, number of AEs (150mg QW, G1, cycle 1): 0 (0)
Dry skin, number of AEs (150mg QW, G1, cycle 1): 0 (0)
Dysgeusia, number of AEs (150mg QW, G1, cycle 1): 0 (0)
Fatigue, number of AEs (150mg QW, G1, cycle 1): 0 (0)
Nausea, number of AEs (150mg QW, G1, cycle 1): 0 (0)
Pruritus, number of AEs (150mg QW, G1, cycle 1): 0 (0)
Rash (all rash terms collated), number of AEs (150mg QW, G1, cycle 1): 0 (0)
Stomatitis, number of AEs (150mg QW, G1, cycle 1): 0 (0)
Vomiting, number of AEs (150mg QW, G1, cycle 1): 2 (2)
Anorexia, number of AEs (150mg QW, G2, all cycles): 0 (0)
Dermatitis acneiform, number of AEs (150mg QW, G2, all cycles): 0 (0)
Diarrhea, number of AEs (150mg QW, G2, all cycles): 0 (0)
Dry skin, number of AEs (150mg QW, G2, all cycles): 0 (0)
Dysgeusia, number of AEs (150mg QW, G2, all cycles): 0 (0)
Fatigue, number of AEs (150mg QW, G2, all cycles): 0 (0)
Nausea, number of AEs (150mg QW, G2, all cycles): 1 (1)
Pruritus, number of AEs (150mg QW, G2, all cycles): 0 (0)
Rash (all rash terms collated), number of AEs (150mg QW, G2, all cycles): 0 (0)
Stomatitis, number of AEs (150mg QW, G2, all cycles): 0 (0)
Vomiting, number of AEs (150mg QW, G2, all cycles): 0 (0)
Anorexia, number of AEs (150mg QW, G2, cycle 1): 0 (0)
Dermatitis acneiform, number of AEs (150mg QW, G2, cycle 1): 0 (0)
Diarrhea, number of AEs (150mg QW, G2, cycle 1): 0 (0)
Dry skin, number of AEs (150mg QW, G2, cycle 1): 0 (0)
Dysgeusia, number of AEs (150mg QW, G2, cycle 1): 0 (0)
Fatigue, number of AEs (150mg QW, G2, cycle 1): 0 (0)
Nausea, number of AEs (150mg QW, G2, cycle 1): 1 (1)
Pruritus, number of AEs (150mg QW, G2, cycle 1): 0 (0)
Rash (all rash terms collated), number of AEs (150mg QW, G2, cycle 1): 0 (0)
Stomatitis, number of AEs (150mg QW, G2, cycle 1): 0 (0)
Vomiting, number of AEs (150mg QW, G2, cycle 1): 0 (0)
Anorexia, number of AEs (150mg QW, G3, all cycles): 0 (0)
Dermatitis acneiform, number of AEs (150mg QW, G3, all cycles): 0 (0)
Diarrhea, number of AEs (150mg QW, G3, all cycles): 0 (0)
Dry skin, number of AEs (150mg QW, G3, all cycles): 0 (0)
Dysgeusia, number of AEs (150mg QW, G3, all cycles): 0 (0)
Fatigue, number of AEs (150mg QW, G3, all cycles): 0 (0)
Nausea, number of AEs (150mg QW, G3, all cycles): 0 (0)
Pruritus, number of AEs (150mg QW, G3, all cycles): 0 (0)
Rash (all rash terms collated), number of AEs (150mg QW, G3, all cycles): 3
Stomatitis, number of AEs (150mg QW, G3, all cycles): 0 (0)
Vomiting, number of AEs (150mg QW, G3, all cycles): 0 (0)
Anorexia, number of AEs (150mg QW, G3, cycle 1): 0 (0)
Dermatitis acneiform, number of AEs (150mg QW, G3, cycle 1): 0 (0)
Diarrhea, number of AEs (150mg QW, G3, cycle 1): 0 (0)
Dry skin, number of AEs (150mg QW, G3, cycle 1): 0 (0)
Dysgeusia, number of AEs (150mg QW, G3, cycle 1): 0 (0)
Fatigue, number of AEs (150mg QW, G3, cycle 1): 0 (0)
Nausea, number of AEs (150mg QW, G3, cycle 1): 0 (0)
Pruritus, number of AEs (150mg QW, G3, cycle 1): 0 (0)
Stomatitis, number of AEs (150mg QW, G3, cycle 1): 0 (0)
Vomiting, number of AEs (150mg QW, G3, cycle 1): 0 (0)
Rash (all rash terms collated), number of AEs (150mg QW, G3, cycle 1, dose-limiting toxicity): 1
Anorexia, number of AEs (200mg QW, G1, all cycles): 1 (1)
Dermatitis acneiform, number of AEs (200mg QW, G1, all cycles): 0 (0)
Diarrhea, number of AEs (200mg QW, G1, all cycles): 2 (2)
Dry skin, number of AEs (200mg QW, G1, all cycles): 1 (1)
Dysgeusia, number of AEs (200mg QW, G1, all cycles): 0 (0)
Nausea, number of AEs (200mg QW, G1, all cycles): 4 (4)
Stomatitis, number of AEs (200mg QW, G1, all cycles): 2 (2)
Vomiting, number of AEs (200mg QW, G1, all cycles): 2 (2)
Anorexia, number of AEs (200mg QW, G1, cycle 1): 1 (1)
Dermatitis acneiform, number of AEs (200mg QW, G1, cycle 1): 0 (0)
Diarrhea, number of AEs (200mg QW, G1, cycle 1): 2 (2)
Dry skin, number of AEs (200mg QW, G1, cycle 1): 1 (1)
Dysgeusia, number of AEs (200mg QW, G1, cycle 1): 0 (0)
Nausea, number of AEs (200mg QW, G1, cycle 1): 4 (4)
Stomatitis, number of AEs (200mg QW, G1, cycle 1): 2 (2)
Vomiting, number of AEs (200mg QW, G1, cycle 1): 2 (2)
Anorexia, number of AEs (200mg QW, G2, all cycles): 0 (0)
Dermatitis acneiform, number of AEs (200mg QW, G2, all cycles): 0 (0)
Diarrhea, number of AEs (200mg QW, G2, all cycles): 0 (0)
Dry skin, number of AEs (200mg QW, G2, all cycles): 0 (0)
Dysgeusia, number of AEs (200mg QW, G2, all cycles): 0 (0)
Fatigue, number of AEs (200mg QW, G2, all cycles): 1 (1)
Nausea, number of AEs (200mg QW, G2, all cycles): 1 (1)
Rash (all rash terms collated), number of AEs (200mg QW, G2, all cycles): 4 (4)
Stomatitis, number of AEs (200mg QW, G2, all cycles): 0 (0)
Vomiting, number of AEs (200mg QW, G2, all cycles): 0 (0)
Anorexia, number of AEs (200mg QW, G2, cycle 1): 0 (0)
Dermatitis acneiform, number of AEs (200mg QW, G2, cycle 1): 0 (0)
Diarrhea, number of AEs (200mg QW, G2, cycle 1): 0 (0)
Dry skin, number of AEs (200mg QW, G2, cycle 1): 0 (0)
Dysgeusia, number of AEs (200mg QW, G2, cycle 1): 0 (0)
Fatigue, number of AEs (200mg QW, G2, cycle 1): 1 (1)
Nausea, number of AEs (200mg QW, G2, cycle 1): 1 (1)
Rash (all rash terms collated), number of AEs (200mg QW, G2, cycle 1): 4 (4)
Stomatitis, number of AEs (200mg QW, G2, cycle 1): 0 (0)
Vomiting, number of AEs (200mg QW, G2, cycle 1): 0 (0)
Anorexia, number of AEs (200mg QW, G3, all cycles): 0 (0)
Dermatitis acneiform, number of AEs (200mg QW, G3, all cycles): 1^c (1)
Diarrhea, number of AEs (200mg QW, G3, all cycles): 0 (0)
Dry skin, number of AEs (200mg QW, G3, all cycles): 0 (0)
Dysgeusia, number of AEs (200mg QW, G3, all cycles): 0 (0)
Fatigue, number of AEs (200mg QW, G3, all cycles): 0 (0)
Nausea, number of AEs (200mg QW, G3, all cycles): 0 (0)
Pruritus, number of AEs (200mg QW, G3, all cycles): 0 (0)
Rash (all rash terms collated), number of AEs (200mg QW, G3, all cycles): 3^c (3)
Stomatitis, number of AEs (200mg QW, G3, all cycles): 0 (0)
Vomiting, number of AEs (200mg QW, G3, all cycles): 0 (0)
Anorexia, number of AEs (200mg QW, G3, cycle 1): 0 (0)
